Measurements from PMC3747510 (Scientific Reports, 2013).
Residue numbers refer to the chain shown, from its start.

Tests used:
SpLeuRS C399S = target: T1, SpLeuRS C399S (Streptococcus pneumoniae serotype 4, UniProt Q97SS0, W399S); assay: Aminoacylation and deacylation by SpLeuRS C399S mutant; type: biochemical; settings: 50 μM ZCL039
T1 sequence (Q97SS0 1-833 W399S): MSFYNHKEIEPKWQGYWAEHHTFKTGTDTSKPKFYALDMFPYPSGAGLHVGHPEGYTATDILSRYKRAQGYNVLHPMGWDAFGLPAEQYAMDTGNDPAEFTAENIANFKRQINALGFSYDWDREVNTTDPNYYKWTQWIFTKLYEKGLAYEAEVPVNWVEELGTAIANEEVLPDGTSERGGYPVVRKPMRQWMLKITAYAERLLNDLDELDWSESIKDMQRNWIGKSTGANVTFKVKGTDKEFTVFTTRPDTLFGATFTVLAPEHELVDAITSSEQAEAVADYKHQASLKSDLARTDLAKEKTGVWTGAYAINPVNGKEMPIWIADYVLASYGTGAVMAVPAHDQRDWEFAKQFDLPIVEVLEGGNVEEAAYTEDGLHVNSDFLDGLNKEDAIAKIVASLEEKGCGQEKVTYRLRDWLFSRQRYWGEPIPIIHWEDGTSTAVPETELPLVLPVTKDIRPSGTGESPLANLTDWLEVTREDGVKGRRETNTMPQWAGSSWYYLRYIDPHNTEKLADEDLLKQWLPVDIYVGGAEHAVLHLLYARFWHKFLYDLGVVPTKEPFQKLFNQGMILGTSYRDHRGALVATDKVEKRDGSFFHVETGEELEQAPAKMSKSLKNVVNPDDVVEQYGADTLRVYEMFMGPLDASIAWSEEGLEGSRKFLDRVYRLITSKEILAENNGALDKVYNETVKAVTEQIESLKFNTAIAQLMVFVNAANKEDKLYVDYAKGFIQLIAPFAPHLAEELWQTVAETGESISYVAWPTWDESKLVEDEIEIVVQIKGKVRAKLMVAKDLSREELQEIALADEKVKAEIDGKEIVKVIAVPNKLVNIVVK

SpLeuRS-MmLinker = assay: Aminoacylation by SpLeuRS-MmLinker chimeric mutant; type: biochemical, Streptococcus pneumoniae; settings: 50 μM ZCL039
Summary of the method: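 Aminoacylation at 37°C, started with 4 mM ATP. Point mutants were made by site-directed mutagenesis. The MmLinker chimera has CP1 Lys226–Thr411 replaced by a nonapeptide. Means of three independent experiments.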

SpLeuRS = target: T2, SpLeuRS (Streptococcus pneumoniae serotype 4, UniProt Q97SS0); assay: ATP-PPi exchange; type: biochemical; settings: 200 μM ZCL039
T2 sequence (Q97SS0 1-833): T1 sequence (Q97SS0 1-833 W399S) with S399W
Summary of the method: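 Leucine activation (ATP-PPi exchange) at 37°C with 10 nM N-His6 SpLeuRS, expressed in E. coli BL21(DE3) and Ni-NTA purified. Run with or without test compound in DMSO. The [32P]ATP formed was separated and counted. Means of three independent experiments.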

[1] = target: T3, Human mitochondrial LeuRS (Homo sapiens, UniProt Q15031); assay: Aminoacylation inhibition; type: biochemical
T3 sequence (Q15031 1-903): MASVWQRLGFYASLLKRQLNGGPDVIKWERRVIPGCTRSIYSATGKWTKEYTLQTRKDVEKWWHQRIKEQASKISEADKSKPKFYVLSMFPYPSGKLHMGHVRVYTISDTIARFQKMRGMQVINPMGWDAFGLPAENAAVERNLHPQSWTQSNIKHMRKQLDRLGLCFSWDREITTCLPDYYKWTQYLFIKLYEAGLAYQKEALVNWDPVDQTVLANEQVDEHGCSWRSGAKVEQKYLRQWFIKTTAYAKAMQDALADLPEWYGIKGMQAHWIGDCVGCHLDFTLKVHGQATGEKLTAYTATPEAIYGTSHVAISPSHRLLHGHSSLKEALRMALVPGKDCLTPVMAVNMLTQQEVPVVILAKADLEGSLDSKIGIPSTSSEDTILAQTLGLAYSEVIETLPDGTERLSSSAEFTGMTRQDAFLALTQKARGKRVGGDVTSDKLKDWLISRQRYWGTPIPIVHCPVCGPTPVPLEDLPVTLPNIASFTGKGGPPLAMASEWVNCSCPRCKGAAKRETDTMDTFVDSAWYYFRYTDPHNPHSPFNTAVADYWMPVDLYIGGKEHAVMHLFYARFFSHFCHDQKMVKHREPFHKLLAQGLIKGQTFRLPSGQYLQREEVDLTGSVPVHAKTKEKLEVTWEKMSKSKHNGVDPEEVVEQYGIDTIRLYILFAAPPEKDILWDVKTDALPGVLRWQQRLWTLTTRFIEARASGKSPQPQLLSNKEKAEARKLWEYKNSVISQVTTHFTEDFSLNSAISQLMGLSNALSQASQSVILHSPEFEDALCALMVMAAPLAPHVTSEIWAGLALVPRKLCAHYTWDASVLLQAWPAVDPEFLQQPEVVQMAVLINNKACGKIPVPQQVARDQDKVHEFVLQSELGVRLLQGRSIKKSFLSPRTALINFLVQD
Summary of the method: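 Human cytosolic or mitochondrial LeuRS, expressed in E. coli. Aminoacylation run at 30°C. At least six test-compound concentrations were tested, with enzyme amount set to form 10 pmol Leu-tRNALeu in 5 min. IC50 was taken from a fitted dose-response curve, as the mean of at least two independent experiments.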

Compound: OB1OCc2ccc(C(O)c3ccccc3)cc21 (stereo not shown) [ZCL039, [6-(1-phenyl-1-hydroxylmethyl)]-1,3-dihydro-1-hydroxy-2,1-benzoxaborole]
- Sensitivity of C399S mutant to ZCL039 (SpLeuRS C399S): comparable to the wild-type SpLeuRS
- Effect on tRNA charging activity of SpLeuRS-MmLinker (SpLeuRS-MmLinker): not affected
- Effect on PPi exchange activity of SpLeuRS (SpLeuRS): not affected
- IC50 [1]: > 250 µM
